In ChEMBL document CHEMBL1129752, “Novel 3-Pyridyl ethers with subnanomolar affinity for central neuronal nicotinic acetylcholine receptors” (J Med Chem, 1996):

Assays:
IMR-32 [1] = test: Ability to stimulate Rb+ efflux from human IMR-32 cell preparations containing human alpha3-betaX receptors; type: functional, cell-based
K177 cell line [2] = test: Ability to stimulate Rb+ efflux from human K177 cell preparations containing human alpha4-beta2 receptors; type: functional, cell-based
IMR-32 (Homo sapiens) = test: Ability to stimulate Rb+ efflux from human IMR-32 cell preparations containing human alpha3-betaX receptors
IMR-32 [3] = test: Maximum efficacy relative to 100(uM) (S)-nicotine for cell preparations containing alpha3-betaX IMR32 cells; type: functional, Homo sapiens
K177 cell line [4] = test: Maximum efficacy relative to 100(uM) (S)-nicotine for cell preparations containing alpha4-beta2 K177 cells; type: functional, Homo sapiens
[5] = molecular target: Neuronal acetylcholine receptor; test: Binding affinity against Nicotinic Acetylcholine Receptor was determined by measuring the displacement of [3H]cytisine from a preparation of whole rat brain.
How it was run: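 Displacement of the radioligand [3H]-(-)-cytisine from a whole rat brain preparation, which mainly labels the α4β2 receptor subtype. The procedure follows a previously published method.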

Clc1ccc(C2CC3CCC2N3)cn1 (stereo not drawn) [EPIBATIDINE] gave an EC50 (IMR-32 [1]) of 7 nM, an EC50 (K177 cell line [2]; Homo sapiens, K177) of 17 nM and a Max (IMR-32 (Homo sapiens)) of 156%. The Max (IMR-32 [3]) was 156%.

Work on c1cncc(OC[C@@H]2CCN2)c1 yielded an EC50 (IMR-32 [1]) of 700 nM, an EC50 (K177 cell line [2]; Homo sapiens, K177) of 680 nM and a Max (IMR-32 [3]) of 113%. It also gave a Max (K177 cell line [4]) of 163%.

For CN1CC[C@H]1COc1cccnc1, the EC50 (IMR-32 [1]) was 30000 nM, the EC50 (K177 cell line [2]; Homo sapiens, K177) was 3700 nM and the Ki [5] was 0.45 nM. For the same compound, the Max (IMR-32 [3]) was 74% and the Max (K177 cell line [4]) was 116%.

With CN1CCC[C@H]1COc1cccnc1 (stereo in doubt; 2a) the EC50 (K177 cell line [2]; k177) was 750 nM, the Ki [5] was 0.15 nM and the Max (IMR-32 [3]) was 100%.

Work on CN1CCC[C@@H]1COc1cccnc1 yielded an IC50 (IMR-32 [1]) of 54000 nM, an IC50 (K177 cell line [2]) of 110000 nM and a Ki [5] of 19.7 nM. For the same compound, the Max (IMR-32 [3]) was under 20% and the Max (K177 cell line [4]) was under 10%.

Work on CN1CCC[C@H]1c1cccnc1 [NICOTINE] yielded an EC50 (K177 cell line [2]; Homo sapiens, K177) of 5000 nM, a Max (IMR-32 (Homo sapiens)) of 100% and a Max (IMR-32 [3]) of 100%.

c1cncc(OC[C@H]2CCCN2)c1 gave an EC50 (IMR-32 [1]) of 5800 nM, an EC50 (K177 cell line [2]; Homo sapiens, K177) of 4300 nM and a Ki [5] of 0.14 nM. For the same compound, the Max (IMR-32 [3]) was 100% and the Max (K177 cell line [4]) was 120%.

Compound CN1CC[C@@H]1COc1cccnc1 has an EC50 (IMR-32 [1]) of 38000 nM, an EC50 (K177 cell line [2]; Homo sapiens, K177) of 35000 nM and a Ki [5] of 3.5 nM. For the same compound, the Max (IMR-32 [3]) was 39% and the Max (K177 cell line [4]) was 103%.

For c1cncc(OC[C@H]2CCN2)c1, the EC50 (IMR-32 [1]) was 1100 nM, the EC50 (K177 cell line [2]; Homo sapiens, K177) was 400 nM and the Max (IMR-32 [3]) was 116%. The Max (K177 cell line [4]) was 159%.
